Results on 8 molecules are retold here after ChEMBL document CHEMBL1155935, “Epoxydons and a pyrone from the marine-derived fungus Nigrospora sp. PSU-F5” (2008).

Each structure is given as a SMILES string. ≈ marks a conversion by molar mass, not a printed value. Calls of active or inactive are those of the source. No cut-off for these calls is given here. A value given as a limit tells only on which side of the number the result lay.

For experiment [1], the system named is Staphylococcus aureus. The experiment is described as follows: Antimicrobial activity against Staphylococcus aureus. Format: functional. The gist of the method:
(§1)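 Agar microdilution MIC. Compounds in DMSO, serially 2-fold diluted and mixed 1:100 into melted Mueller-Hinton agar, giving final concentrations of 0.03–128 µg/mL. Strains were S. aureus ATCC 25923 and MRSA SK1. Inocula were spotted onto the agar and incubated at 35 °C for 18 h. MIC was the lowest concentration preventing visible growth. Vancomycin was the positive control; DMSO agar was the growth control.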

Experiment [2] has as its system Staphylococcus aureus. The experiment is described as follows: Antimicrobial activity against methicillin-resistant Staphylococcus aureus. The format is functional. Summed up: as §1

Consider `CC1=CC(=O)CC(C)(C)[C@H]1/C=C/C(C)=C\C(=O)O`, for which the outcome in experiment [1] and in experiment [2] was inactive.

On to `O=C(O[C@H]1C(=O)C(CO)=C[C@@H](O)[C@@H]1O)c1cccc(O)c1`, for which the outcome in experiment [1] and in experiment [2] was inactive.

What is called MIC is the lowest concentration found to suppress growth. Low values mean greater potency, high ones weaker potency. With `O=C1C(CO)=C[C@@H](O)[C@H]2O[C@@H]12` [EPOXYDON], the MIC in experiment [1] and in experiment [2] was 128 µg/mL (≈ 820 µM) in each case.

`CC1=CC(=O)CC(C)(C)[C@@]1(O)/C=C/C(C)=C\C(=O)O`: the result in experiment [1] and in experiment [2] was inactive.

With `CC1=CC(=O)CC(C)(C)[C@@]1(O)/C=C/C(C)=C\C(=O)O[C@H]1C(=O)C(CO)=C[C@@H](O)[C@@H]1O` [NIGROSPOXYDON A], the MIC is 64 µg/mL (≈ 152 µM) in experiment [1] and over 128 µg/mL in experiment [2].

Consider `COc1cc(/C(C)=C/CO)oc(=O)c1`, for which the outcome in experiment [1] and in experiment [2] was inactive.

Consider `C/C=C(\C)c1cc(OC)cc(=O)o1`, for which the result in experiment [1] and in experiment [2] was inactive.

For the molecule `COC(=O)C(Cc1ccccc1)OC(CC(C)C)C(=O)O[C@H]1C(=O)C(CO)=C[C@@H](O)[C@@H]1O` (stereo partly specified), the outcome in experiment [1] and in experiment [2] was inactive.
